Screening data: PubChem, several laboratories
The full list was thinned out, with hits kept by preference.
CHOP inhibitor: inhibitors of CHOP promoter induction, primary screen, cell-based, unfolded protein response, luciferase reporter; CHO-K1 CHOP-promoter luciferase, tunicamycin-induced, 15-18 h; inhibition, % at 10 µM; actives 3.8% (n = 220,000);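 active = compounds that reduced the stress-induced luciferase reporter signal by more than about 70% of percent inhibition, limit read from the data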;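 also: 0% = tunicamycin plus vehicle and 100% = wells without tunicamycin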
Lmaj promast: Leishmania major promastigote growth inhibition, primary screen; actives 9% (n = 200,000); AID 1063, 2008; Leishmania major promastigotes, resazurin fluorescence viability; inhibition, % at 10 µM; in the data active = inhibition above about 50%;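 also: promastigotes grown with compound for 44 hours at 28 °C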
T cruzi inh: inhibitors of intracellular T. cruzi growth, primary screen, luminescence, NIH3T3 host cells | T. cruzi beta-gal in NIH3T3, 90 h | inhibition, % (concentration not given with the values) | actives 1.4% (n = 300,000);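 active = mean inhibition across valid replicates above about 55%, limit read from the data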;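 also: signal also drops with host cell toxicity which is not excluded here; 0% = plate median of DMSO wells and 100% = zero luminescence signal; higher percent means less beta-gal luminescence so fewer parasites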
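System – NIH/3T3 host cells with β-galactosidase reporter T. cruzi · Doses – single 50 nL compound addition per well in DMSO · Reagent – 5000 T. cruzi trypomastigotes/well · Medium – Low-serum DMEM with 2% FBS · Timing – ≥90 h infection period, 3 h prior cell attachment · Evaluation – parasite load inhibition, % · Technique – GalScreen luminescence, 60 min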
CHOP UPR activ: activators of apoptotic CHOP UPR arm, primary screen, cell-based, CHO-CHOP luciferase reporter, luminescence, uHTS | UPR activation; percent of tunicamycin response over DMSO baseline | activation, % at 10 µM | actives 0.34% (n = 330,000) | AID 449763, 2010;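 active = at 10 µM dose, activation of 40% or more, normalized to positive control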;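 also: 100% = tunicamycin at 10 µg/mL and 0% = DMSO alone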
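Evaluation: % reporter activation, DMSO baseline versus tunicamycin full activation; System: CHO-CHOP luciferase reporter cell line; Input: 500 cells/well; Incubation: 6 h compound treatment, 37 °C; Measured by: Steady-Glo luciferase luminescence; Dosing: one dose, 10 µM in 0.5% DMSO; Buffer or medium: F12 medium, 10% FBS; Benchmarks: positive tunicamycin 10 µg/mL, negative DMSO alone.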
Dynein transport: inhibitors of GR-EGFP nuclear translocation, primary screen, dynein cargo transport inhibitor project, imaging, high-content, 3617.4 mouse cells | test concentration mostly 20 µM; stimulated with dexamethasone, 1 µM; stronger effect = lower value | actives 0.47% (n = 220,000) | z-score, hits read low;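 active = plate z-score of nuclear minus cytoplasmic receptor signal below a set negative limit, without overly bright fluorescence or cell loss, cut at about -3.5 in these data, passing the limit was not always enough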;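 also: z-score of nuclear minus cytoplasmic ring GR-EGFP intensity difference per well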
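Buffer or medium: tetracycline-free induction medium containing charcoal-stripped FBS / Reagent: dexamethasone agonist, 1.0 µM final, for 30 min / Technique: automated 10x imaging of fixed Hoechst-stained cells / Times: induction 48 h, compound 1 h, agonist 30 min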
XBP1 UPR activ: activators of adaptive XBP1 UPR arm, primary screen, cell-based, CHO-XBP1 luciferase reporter, luminescence, uHTS. IRE1-XBP1 UPR activation; percent of tunicamycin response, DMSO as zero. actives 0.33% (n = 330,000). activation, % at 20 µM. AID 463104, 2010;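 active = versus positive control, 20 µM dose yields 30% or more activation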;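 also: 100% = tunicamycin at 10 µg/mL and 0% = DMSO only wells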
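Material: CHO cell line with stable XBP1 luciferase reporter; schedule: 16-18 h cell attachment at 37 °C, then 6 h compound exposure; signal: glow luminescence from Steady-Glo reagent; medium: serum-containing F12 medium, 10% FBS; benchmarks: tunicamycin 10 µg/mL and vehicle-only wells; read-out: percent activation relative to tunicamycin reference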
* = called active by the depositor; ? = inconclusive; nt = no result shown.

SMILES	CHOP inhibitor	Lmaj promast	T cruzi inh	CHOP UPR activ	Dynein transport	XBP1 UPR activ
O=C(CCN1CCCCC1)Nc1cccc(Cl)c1	25	5	-17	-3	-0.041	0
Cc1ccc(-n2c(C)cc(/C([O-])=C(/C(=S)Nc3ccc(F)c(Cl)c3)[n+]3ccccc3)c2C)cc1	-24	91*	29	2	-0.3	2
O=C1CCC/C1=c1\s/c(=C\c2cccnc2)c(=O)n1-c1ccccc1	11	55*	23	-2	1.2	6
COc1ccc(Cn2c(C3CC3)nc3ccc(NC(=O)C4CC4)cc3c2=O)cc1	-6	10	29	7	0.11	4
Cc1ccccc1NC1=C/C(=N\S(=O)(=O)c2ccc(C(=O)O)cc2)c2ccccc2C1=O	nt	nt	42	6	nt	2
COc1cc(C2Nc3cc(C)c(C)cc3NC3=C2C(=O)CC(C)(C)C3)ccc1OC(C)=O (configuration not stated)	nt	nt	3	0	nt	-2
C=CCc1ccc(OCC(O)CN2CCCCC2C)c(OC)c1 (configuration not stated)	7	93*	5	-1	1.1	0
CC(C)(C)c1cc(CN2CCCCC2)cc(C(C)(C)C)c1O	43	38	11	-1	-0.92	0
CCCn1c(N)c(N(CCOC)C(=O)c2ccc(-c3ccc(Cl)cc3)o2)c(=O)[nH]c1=O	nt	nt	-3	2	nt	0
Cc1ccccc1CN1CCN(S(C)(=O)=O)CC1	22	5	-4	-2	0.77	1
CCc1noc(C)c1C(=O)N(Cc1ccccc1)c1c(N)n(CCOC)c(=O)[nH]c1=O	nt	nt	0	0	nt	-2
O=[N+]([O-])c1ccccc1-c1cc(-c2cc(Cl)ccc2O)n[nH]1	77*	24	-16	nt	0.19	nt
COc1ccc([C@@H]2CC=C(C(=O)O)[C@H](c3ccccc3F)N2S(=O)(=O)c2ccccc2C)cc1	nt	nt	nt	2	nt	4
COCCCNC(=O)c1ccc(-n2nc(C(F)(F)F)cc2-c2cccs2)cc1	41	7	0	-2	-0.7	1
COc1cc(OC)cc(C(=O)NN2CCOCC2)c1	nt	nt	-4	2	nt	-2
O=S(=O)(NNc1ncc(C(F)(F)F)cc1Cl)c1ccccc1	nt	nt	nt	0	nt	0
Cc1cccc(/N=C/c2c(O)cc(C)oc2=O)n1	1	-5	-7	-2	-0.93	2
O=C(c1ccc(N2CCC3(CC2)OCCO3)c([N+](=O)[O-])c1)N1CCOCC1	11	-4	-14	2	-0.95	2
CC(C)=CCCC(C)CN1CCC(n2nccc2NC(=O)c2ccc3c(c2)OCO3)CC1 (configuration not stated)	nt	nt	57*	1	nt	-2
COc1ccc(N2C(=O)C(Cl)=C(N3CCN(Cc4ccccc4)CC3)C2=O)cc1	78*	12	-12	nt	-0.72	nt
Cc1ccc(C(=O)CSc2nsc(C)c2C#N)cc1	33	-6	-7	7	-0.7	-2
O=C(N/N=C/c1ccc(Cl)cc1)c1cc(-c2cccnc2)nc2ccccc12	84*	98*	-30	0	-0.38	7
S=C(NNc1nc(Nc2ccccc2)nc(N2CCCCC2)n1)NC1CCCCC1	83*	5	8	0	0.28	-2
c1ccc(-n2nnnc2-c2cnc(-c3ccncc3)nc2-c2cccs2)cc1	34	23	2	0	-0.11	1
O=C(c1cc(N2C(=O)C3C4CCC(C4)C3C2=O)ccc1Cl)N1CCN(c2ccccc2F)CC1 (configuration not stated)	41	75*	6	1	-0.27	-2
SMILES	CHOP inhibitor	Lmaj promast	T cruzi inh	CHOP UPR activ	Dynein transport	XBP1 UPR activ
Cc1cccc(Nc2nc(N)c([N+](=O)[O-])c(N3CCN(C)CC3)n2)c1	4	-1	-2	3	-0.21	0
CCOC(=O)c1cnc(SC)nc1Oc1cccc(NS(=O)(=O)c2ccc(F)cc2)c1	25	19	43	-1	-0.92	-1
Cc1ccc(OCC(=O)Nc2cccc(S(=O)(=O)N3CCCCC3)c2)c([N+](=O)[O-])n1	16	14	21	0	-0.25	-1
CCCCn1c(-c2csc3c2CCC(C)C3)n[nH]c1=S (configuration not stated)	84*	19	2	-2	0.14	1
COc1ccc(-n2nc([N+](=O)[O-])c(=NCCc3cccc(C)c3)n2O)cc1	21	81*	63*	-1	-0.4	1
CCCCCCOc1ccc(NC(=O)CC2C(=O)N(CC)C(=S)N2Cc2ccco2)cc1 (configuration not stated)	91*	66*	?	4	1	1
COCCn1c(SCc2nc3ccccc3c(=O)[nH]2)nc2ccccc2c1=O	27	20	3	-1	1.5	-2
O=[N+]([O-])c1ccc(N2CCNCC2)cc1Sc1nc2ccccc2[nH]1	5	0	5	2	-0.21	0
C/C(=N\Nc1ccc(Cl)c(Cl)c1)c1ccc(-n2ccnc2)cc1	61	58*	18	0	0.057	-2
COc1ccc(Cl)cc1NC(=O)CN1CCC(n2nnc3cc(C)ccc32)CC1	73*	23	38	1	-0.2	-4
O=C(CSc1ccc2ccccc2c1)Nc1ccncc1	24	12	-5	0	0.45	1
O=C(Nc1ccccc1N1CCCCC1)c1ccc(Cl)c([N+](=O)[O-])c1	-29	17	-4	4	-0.62	5
CCO[C@@H]1OC(C(=O)N2CCN(Cc3ccc4c(c3)OCO4)CC2)=C[C@H](C2CCCCC2)[C@H]1CCCO	24	67*	72*	3	-0.66	2
CC1(C)C(CSc2nc3ccccc3[nH]2)C1(Cl)Cl (configuration not stated)	5	74*	15	6	1.1	3
COc1ccc(CCNC(=O)CN(c2ccccc2OC)S(=O)(=O)c2ccc(C)cc2)cc1	nt	nt	60*	1	nt	-5
CC1CCc2cc(F)ccc2N1C(=O)c1cnc2sccn2c1=O (configuration not stated)	79*	-7	-7	0	0.71	-2
